These results are taken from ChEMBL document CHEMBL4014308, “Amphiphilic Tobramycin-Lysine Conjugates Sensitize Multidrug Resistant Gram-Negative Bacteria to Rifampicin and Minocycline” (J Med Chem, 2017).

Series [1] deals with Pseudomonas aeruginosa. Briefly: Potentiation of minocycline-induced antibacterial activity against multidrug/extremely drug-resistant/colistin-resistant Pseudomonas aeruginosa isolate 91433 assessed as fold reduction in minocycline MIC at 4 ug/ml after 18 hrs by checkerboard assay relative to control. The class given is functional. Put shortly: (§1)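 Checkerboard in Mueller-Hinton broth, 10 × 7 matrix, with the adjuvant held at 4 µg/mL. Inoculum from a 0.5 McFarland suspension diluted 1:50; 18 h at 37 °C. Antibiotic MIC (lowest concentration with no growth) with adjuvant is compared with the antibiotic MIC alone, giving a fold reduction.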

Series [2] deals with Pseudomonas aeruginosa. Briefly: Induction of outer membrane permeabilization in Pseudomonas aeruginosa PAO1 at 32 ug/ml after 30 mins by CFDASE staining based fluorescence assay. The class given is functional. The method, boiled down: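 Log-phase PAO1 washed in PBS, brought to OD600 0.5 and loaded with 100 µM CFDASE for 30 min at 37 °C, then washed. Cells were exposed to agent for 30 min at 37 °C and supernatant fluorescence read at 488/520 nm. Untreated cells were subtracted; 1% Triton X-100 served as positive control.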

Series [3] relates to Staphylococcus aureus. Briefly: Antibacterial activity against methicillin resistant Staphylococcus aureus ATCC 33592 after 18 hrs by microtiter dilution assay. The format is functional. Conditions: ATCC 33592, 18 h. Put shortly: (§2)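 Broth microdilution following CLSI guidelines. An overnight culture was adjusted to 0.5 McFarland in saline, then diluted 1:50 in Mueller-Hinton broth. This inoculum was added in equal volume to 2-fold serial dilutions of agent in MHB and incubated 18 h at 37 °C. MIC was the lowest concentration with no visible growth.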

A short description of series [4]: Ratio of cytotoxic concentration against human DU145 cells to synergistic concentration for Pseudomonas aeruginosa PAO1 in presence of minocycline.
The subject of series [5] is Acinetobacter baumannii. Briefly: Synergistic antibacterial activity against multidrug-resistant Acinetobacter baumannii 110193 after 18 hrs in presence of minocycline by checkerboard assay. The format is functional. Conditions: Acinetobacter baumannii, 110193, 18 h. The method, boiled down: (§3)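 Checkerboard in MHB with a 10 × 7 matrix: antibiotic serially diluted along one axis, adjuvant along the other. Inoculum was a 1:50 dilution of a 0.5 McFarland suspension, incubated 18 h at 37 °C and read on a plate reader. Each FIC is the concentration in a no-growth well divided by the MIC alone; FIC index is their sum, with ≤0.5 taken as synergy.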

Series [6] concerns Pseudomonas aeruginosa. The series is described as follows: Antibacterial activity against multidrug/extremely drug-resistant/colistin-susceptible Pseudomonas aeruginosa isolate P262-101856 after 18 hrs by microtiter dilution assay. As to conditions: isolate P262-101856, 18 h. The class given is functional. Put shortly: as §2
For series [7], the system named is Pseudomonas aeruginosa. Briefly: Potentiation of erythromycin-induced antibacterial activity against Pseudomonas aeruginosa PAO1 at 4 ug/ml after 18 hrs by checkerboard assay. The class given is functional. The method, boiled down:
(§4)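 Checkerboard in Mueller-Hinton broth: antibiotic serially diluted along one axis and adjuvant along the other (10 × 7 matrix). Inoculum from a 0.5 McFarland saline suspension diluted 1:50 in MHB; 18 h at 37 °C, then plate read. MIC is the lowest concentration with no growth. FIC of each agent is its concentration in a no-growth well divided by its MIC alone; FIC index is the sum of both. FIC index ≤0.5 counts as synergy.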

Series [8] is described as follows: Cytotoxicity against human DU145 cells assessed as cell viability at 20 uM after 48 hrs by MTS assay relative to control. The class given is cell-based, DU-145. Conditions: read-out: Activity. The method, boiled down: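 DU145 and JIMT-1 grown in DMEM with 10% FBS and penicillin/streptomycin at 37 °C, 5% CO2. 7500–9000 cells/well were seeded for 24 h, then treated at 2.5–30 µM (final) for 48 h. MTS reagent (20% v/v) added for 4 h and OD read at 490 nm after blank subtraction; viability expressed relative to vehicle control.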
In general terms: Formazan colour is commonly taken as a measure of viable cells.

Series [9] in a line: Ratio of cytotoxic concentration against human JIMT1 cells to synergistic concentration for Pseudomonas aeruginosa PAO1 in presence of rifampicin.
Series [10] deals with Pseudomonas aeruginosa. The series is described as follows: Potentiation of minocycline-induced antibacterial activity against multidrug/extremely drug-resistant/colistin-susceptible Pseudomonas aeruginosa isolate 101885 at 4 ug/ml after 18 hrs by checkerboard assay. The format is functional. The method, boiled down:
as §4

Series [11] concerns Pseudomonas aeruginosa. The series is described as follows: Synergistic antibacterial activity against Pseudomonas aeruginosa PAO1 after 18 hrs in presence of meropenem by checkerboard assay. The format is functional. Conditions: PAO1, 18 h. The method, boiled down: (§5)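 Checkerboard in MHB: antibiotic diluted along one axis and adjuvant along the other (10 × 7 matrix). Inoculum was a 1:50 dilution in MHB of a 0.5 McFarland saline suspension; incubated 18 h at 37 °C. Each FIC = concentration in the no-growth well divided by the MIC alone; FIC index = sum of both FICs. ≤0.5 synergy, 0.5–4 no interaction, ≥4 antagonism.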

The test system of series [12] is Pseudomonas aeruginosa. Briefly: Potentiation of rifampicin-induced antibacterial activity against multidrug/extremely drug-resistant/colistin-resistant Pseudomonas aeruginosa isolate 101243 assessed as fold reduction in rifampicin MIC at 4 ug/ml after 18 hrs by checkerboard assay relative to control. The class given is functional. Put shortly:
as §1

For series [13], the system named is Klebsiella pneumoniae. The series is described as follows: Antibacterial activity against multidrug-resistant Klebsiella pneumoniae 116381 after 18 hrs by microtiter dilution assay. The class given is functional. Conditions: Klebsiella pneumoniae, 116381, 18 h. Put shortly:
as §2

In series [14] the test system is Pseudomonas aeruginosa. Briefly: Antibacterial activity against Pseudomonas aeruginosa PAO1 after 18 hrs by microtiter dilution assay. The class given is functional. Conditions: PAO1, 18 h. Put shortly:
as §2

For series [15], the system named is Pseudomonas aeruginosa. The series is described as follows: Antibacterial activity against multidrug/extremely drug-resistant/colistin-susceptible Pseudomonas aeruginosa isolate 100036 after 18 hrs by microtiter dilution assay. The format is functional. As to conditions: isolate 100036, 18 h. Put shortly: as §2
The test system of series [16] is Pseudomonas aeruginosa. Briefly: Synergistic antibacterial activity against Pseudomonas aeruginosa PAO1 after 18 hrs in presence of colistin by checkerboard assay. The class given is functional. Conditions: PAO1, 18 h. The method, boiled down: as §5
For series [17], the system named is Acinetobacter baumannii. Briefly: Synergistic antibacterial activity against multidrug-resistant Acinetobacter baumannii AB030 after 18 hrs in presence of rifampicin by checkerboard assay. The format is functional. As to conditions: AB030, 18 h. The method, boiled down: as §3
Series [18] deals with Pseudomonas aeruginosa. The series is described as follows: Potentiation of trimethoprim-induced antibacterial activity against Pseudomonas aeruginosa PAO1 at 4 ug/ml after 18 hrs by checkerboard assay. The class given is functional. The method, boiled down:
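Checkerboard broth microdilution in MHB: antibiotic serially diluted along one axis, adjuvant along the other (10 × 7 matrix). Inoculum from 0.5 McFarland saline suspension diluted 1:50 in MHB; 18 h at 37 °C. MIC taken as lowest concentration with no growth. FIC per agent = combination MIC/MIC alone; FIC index = sum (≤0.5 synergy).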

Series [19] concerns Pseudomonas aeruginosa. The series is described as follows: Synergistic antibacterial activity against Pseudomonas aeruginosa PAO1 after 18 hrs in presence of trimethoprim by checkerboard assay. As to conditions: PAO1, 18 h. The class given is functional. Put shortly: as §5
In series [20] the test system is Pseudomonas aeruginosa. Briefly: Induction of cytoplasmic membrane depolarization in Pseudomonas aeruginosa PAO1 up to 1200 secs by diSC3-5 staining based fluorescence assay. The format is functional. Put shortly: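 Mid-log PAO1 washed in 5 mM HEPES pH 7.4 with 20 mM glucose and resuspended to OD600 0.05. Cells were loaded with 0.2 mM EDTA and 0.4 µM diSC3-5 for 2 h at 37 °C in the dark, then equilibrated with 100 mM KCl for 30 min. Agent was added and fluorescence followed at 622/670 nm; agents tested at 32 µg/mL.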

Series [21] can be described thus: Ratio of cytotoxic concentration against human JIMT1 cells to synergistic concentration for Pseudomonas aeruginosa PAO1 in presence of minocycline.
The subject of series [22] is Pseudomonas aeruginosa. The series is described as follows: Potentiation of novobiocin-induced antibacterial activity against Pseudomonas aeruginosa PAO1 at 4 ug/ml after 18 hrs by checkerboard assay. The format is functional.

The source made the active and inactive calls. The calls are words filed in the database; no cut-off is given here.

With `Cl.Cl.Cl.Cl.Cl.Cl.Cl.NCCCC[C@H](N)C(=O)N(CCCCCCCCCCCCO[C@@H]1[C@@H](O[C@H]2O[C@H](CO)[C@@H](O)[C@H](N)[C@H]2O)[C@H](N)C[C@H](N)[C@H]1O[C@H]1O[C@H](CN)[C@@H](O)C[C@H]1N)Cc1c2ccccc2c(Cl)c2ccccc12`, the entries for the “fold change (FC)” value in [1] and in series [12] were 128 and 32, respectively. Also, in [2], the result was Active. For the same compound, the MIC – broadly, the lowest concentration that inhibits growth of the organism – in series [3] was 8 µg/mL; in [5] it was 2 µg/mL; in series [6], 32 µg/mL; in [11], 1 µg/mL; in series [13] it was 256 µg/mL; in series [14] it was 32 µg/mL. Moreover, the MIC in [15] came out at 32 µg/mL; in [16], 1 µg/mL; in series [17], 8 µg/mL; in series [19], 2 µg/mL. For the same compound, the Ratio in series [4], in [9] and in series [21] was 6 each time. In addition, the “fractional inhibitory concentration index (FICI)” value in series [7] is 0.156; in series [10] it was 0.156; in series [18], 0.126; in series [22], 0.071. Further, the viability at 48 h, 20 µM in series [8] is above 50%. Besides, the Activity result in [20] was “Dose-dependent effect”.
